Reference: PMC8887543 (Nucleic Acids Research, 2022)

What was measured:
[1] = tested on: dT21 (DNA, single strand) TTTTTTTTTTTTTTTTTTTTT; experiment: fluorescence light-up; conditions: 60 mM KCl; 10 mM Tris-HCl, pH 7.4
[2] = tested on: G4-DNA (c-MYC promoter, telomeric) versus other nucleic acids; experiment: Selectivity screening by induced fluorescence with 20 nucleic acids; assay type: binding; conditions: 5 μM ligand, 18 μM nucleic acid, Tris–HCl pH 7.4, 60 mM KCl
How it was run: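 For induced-fluorescence selectivity, the test compound (5 μM) was mixed with each nucleic acid (18 μM) in 10 mM Tris–HCl (pH 7.4) with 60 mM KCl. Emission was recorded on a fluorescence spectrometer against compound alone without DNA. Samples were also viewed under 302 nm UV illumination.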

MCF-7 cells = experiment: BRACO19 displacement in stained cells, confocal imaging; assay type: cell-based, human; conditions: ligand 5 μM, BRACO19 0–15 μM
How it was run: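 MCF-7 cells were stained with the test compound (5 μM) plus increasing BRACO19 (0–15 μM) for displacement. Images were taken by laser-scanning confocal microscopy with 488 nm excitation. A parallel solution assay followed fluorescence of the compound (5 μM) bound to nucleic acid under the same BRACO19 range.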

binding [1]: weak
Compound: CN1C(=Cc2cc[n+](C)c3ccccc23)Sc2ccccc21 [TO, thiazole orange]
Selectivity toward G4-DNA structures by induced fluorescence [2]: non-selective | Fluorescence change in stained cells after BRACO19 treatment (MCF-7 cells): not obvious
